Published values pooled from the literature.
AHR: Aryl hydrocarbon receptor (AHR, Homo sapiens, UniProt P35869)
SLC10A2: Ileal sodium/bile acid cotransporter (SLC10A2, Homo sapiens, UniProt Q12908)

COC(=O)c1cccc(C(=O)c2c[nH]c3c4c(ccc23)CCC4)n1
EC50 (AHR; reporter gene, agonist, luciferase): 0.031 µM

Cc1cc2nc3c(=O)[nH]c(=O)nc-3n(C[C@H](O)[C@H](O)[C@H](O)COP(=O)(O)OP(=O)(O)OC[C@H]3O[C@@H](n4cnc5c(N)ncnc54)[C@H](O)[C@@H]3O)c2cc1C
Kd (Splicing factor 1 (Homo sapiens, UniProt Q15637); binding; lysate): 0.842 µM

CC(C)c1cc(C2CCCN2C(=O)c2cc(-c3ccc4c(c3)OCO4)on2)no1 (stereo not drawn)
EC50 (Cannabinoid receptor 2 (CNR2, Homo sapiens, UniProt P34972); cAMP, agonist, TR-FRET): 0.01 µM

N=C(N)c1ccc(CN)cc1
Kd (Coagulation factor X (F10, Homo sapiens, UniProt P00742); binding, BLI): 1700 µM

COC(=O)c1ccc(C(=O)c2c[nH]c3ccccc23)cc1
EC50 (AHR; reporter gene, agonist, luciferase): > 10 µM

COC(=O)C1=C(C)NC(C)=C(C(=O)OCC(C)C)C1c1ccccc1[N+](=O)[O-] (stereo not drawn)
Ki (SLC10A2; transporter uptake, inhibitor): 4.77 µM

O=C(N[C@H]1COC(=O)[C@@H](NC(=O)c2cccc(O)c2O)COC(=O)[C@@H](NC(=O)c2cccc(O)c2O)COC1=O)c1cccc(O)c1O
Kd (Neutrophil gelatinase-associated lipocalin (LCN2, Homo sapiens, UniProt P80188, C107S); binding, fluorescence; pH 7.4): 0.0036 µM

O=C(c1ccccn1)c1c[nH]c2ccccc12
EC50 (AHR; reporter gene, agonist, luciferase): > 0.01 µM

O=C(CCCCCCNC(=O)c1cnc(N(c2ccccc2)c2ccccc2)nc1)NO
Kd (Polyamine deacetylase HDAC10 (HDAC10, Homo sapiens, UniProt Q969S8); cell-free assay): 0.456 µM

C[C@]12C=CC(=O)C=C1CC[C@@H]1[C@@H]2C(=O)C[C@@]2(C)[C@H]1CC[C@]2(O)C(=O)CO
Ki (SLC10A2; transporter uptake, inhibitor): 1480 µM

CSCC[C@H](NC(=O)[C@@H](NC(=O)[C@@H](N)Cc1ccc(O)cc1)C(C)C)C(=O)NCC(=O)N[C@@H](Cc1c[nH]cn1)C(=O)N[C@@H](Cc1ccccc1)C(=O)N[C@@H](CCCNC(=N)N)C(=O)N[C@@H](Cc1c[nH]c2ccccc12)C(=O)N[C@@H](CC(=O)O)C(=O)O
EC50 (Melanocortin receptor 5 (MC5R, Homo sapiens, UniProt P33032); reporter gene, agonist): 4.46 µM

COC(=O)c1cccc(C(=O)c2c[nH]c3c2ccc2ccccc23)n1
EC50 (AHR; reporter gene, agonist, luciferase): 0.015 µM

COCCOC(=O)C1=C(C)NC(C)=C(C(=O)OC/C=C/c2ccccc2)C1c1cccc([N+](=O)[O-])c1 (stereo not drawn)
Ki (SLC10A2; transporter uptake, inhibitor): 45.2 µM

CCOC(=O)c1cccc(C(=O)c2c[nH]c3ccccc23)n1
EC50 (AHR; reporter gene, agonist, luciferase): 1.11 µM

CCOC(=O)C1=C(C)NC(C)=C(C(=O)OCC)C1c1c(F)c(F)c(F)c(F)c1F
Ki (SLC10A2; transporter uptake, inhibitor): 23.1 µM
